# Laboratory results as given in ChEMBL document CHEMBL1142312, “Anti-Plasmodium activity of tetrazolium salts” (Bioorg Med Chem, 2008).
# Where “and” joins values, the source holds several entries; their conditions need not be identical. Equal values may be shown once.
# Assays:
# [1] = Ratio of IC50 for CHO cells to IC50 for Plasmodium falciparum; assay type: functional
# [2] = test system: Plasmodium falciparum; experiment: Antimalarial activity against Plasmodium falciparum in LDH reporter assay; assay type: functional, organism-based
# How it was run: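 P. falciparum line ItG cultured in O+ human erythrocytes in RPMI-1640 with 10% human serum and 50 μM hypoxanthine. Twofold serial dilutions from 10 mg/mL DMSO stock, 2% hematocrit, 2% parasitemia. Incubated 72 h at 37 °C under 95% N2/3% CO2/2% O2. Parasite LDH assay read at 650 nm after 1 h. IC50 by non-linear regression, mean ± SE of four determinations.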
# [3] = (§1) Toxicity in CHO cells; assay type: cell-based, Cricetulus griseus; conditions: Chinese hamster (Cricetulus griseus), CHO cells
# How it was run: (§2)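 CHO cells grown to 50% confluency in RPMI-1640 with 10% fetal calf serum, 25 mM Hepes and gentamicin. Serial dilutions made from a 10 mg/mL DMSO stock; DMSO-only controls. After 48 h, MTT (10 mg/mL in medium) added for 1 h, then DMSO added and absorbance read at 650 nm. IC50 by non-linear regression of dose–response; mean ± SE of four determinations.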
# [4] = test system: CHO; experiment: as §1; assay type: cell-based, Cricetulus griseus; conditions: cho; how it was run: as §2
# [5] = Inhibition of glutathione reduction of nitrotetrazolium blue chloride
IC50 [2],IC50 ([2]; Plasmodium falciparum),Compound,Ratio IC50 [1],IC50 [3],IC50 [4],IC50 [5]
9100 nM and 4500 nM,–,O=[N+]([O-])c1ccc(-[n+]2nc(-c3ccccc3)nn2-c2ccccc2)cc1.[Cl-],1.8 and 2.7,16.2 µM,12 µM,–
–,–,CC(=O)Nc1ccc(/C=C/c2ccc(N=C=S)cc2S(=O)(=O)O)c(S(=O)(=O)O)c1,–,–,–,2.7 µM
–,260 nM,COc1cc(-c2nn(-c3ccccc3)[n+](-c3ccccc3)n2)ccc1OCc1ccccc1.[Cl-],18.1,4.7 µM,–,–
–,350 nM,[Cl-].c1ccc(-n2nc(-c3cccc4ccccc34)n[n+]2-c2ccccc2)cc1,6.9,2.4 µM,–,–
–,400 nM,COc1ccc(-n2nc(-c3ccc(-c4ccccc4)cc3)n[n+]2-c2ccc(Cl)cc2)cc1.[Cl-],30,12 µM,–,–
–,630 nM,Clc1ccc(-[n+]2nc(-c3ccccc3)nn2-c2ccccc2)cc1.[Cl-],61.9,39 µM,–,–
–,290 nM,COc1ccc(-n2nc(-c3ccc(OCc4ccccc4)cc3)n[n+]2-c2cccc(Cl)c2)cc1.[Cl-],55.2,16 µM,–,–
–,230 nM,[Cl-].c1ccc(-c2ccc(-c3nn(-c4ccccc4)[n+](-c4ccccc4)n3)cc2)cc1,30.4,7 µM,–,–
–,840 nM,Clc1cccc(-[n+]2nc(-c3ccccc3)nn2-c2ccccc2)c1.[Cl-],7.5,6.3 µM,–,–
–,1140 nM,Clc1ccc(-[n+]2nc(-c3ccc(OCc4ccccc4)cc3)nn2-c2ccccc2)cc1.[Cl-],4,4.6 µM,–,–
–,200 nM,[Cl-].c1ccc(COc2ccc(-n3nc(-c4ccccc4)n[n+]3-c3ccccc3)cc2)cc1,185,37 µM,–,–
–,–,O=S(=O)(O)c1cc(N=C=S)ccc1/C=C/c1ccc(N=C=S)cc1S(=O)(=O)O,–,–,–,31 µM
–,2500 nM,CCCCCCCCCCCOc1cccc(-c2nn(-c3ccccc3)[n+](-c3ccccc3)n2)c1.[Cl-],2,5 µM,–,–
–,6200 nM,[Cl-].c1ccc(-n2nc(C3CCCCC3)n[n+]2-c2ccccc2)cc1,4,25 µM,–,–
–,930 nM,Fc1ccc(-[n+]2nc(-c3ccccc3)nn2-c2ccccc2)cc1.[Cl-],41.9,39 µM,–,–
–,7300 nM,COc1cc(-c2nn(-c3ccccc3)[n+](-c3ccc([N+](=O)[O-])cc3)n2)cc(OC)c1OC(C)=O.[Cl-],2.6,19 µM,–,–

Compound,IC50 [2],IC50 ([2]; Plasmodium falciparum),Ratio IC50 [1],IC50 [3],IC50 [4],IC50 [5]
[Cl-].c1ccc(-c2nn(-c3ccccc3)[n+](-c3ccccc3)n2)cc1 [TETRAZOLIUM RED],–,300 nM,236.7,71 µM,–,–
